# In the library only some 1.4% were active in any assay of this set; here they are far more common.
# CAL PDZ FP-1: untagged CAL PDZ binding inhibitors, primary screen, biochemical, fluorescence polarization, HTS. purified CAL PDZ, TMR-peptide fluorescence polarization, 1 h. inhibition, % at 24.9 µM. AID 602252, 2012. 300,000 tested, 0.92% active;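 active means mean inhibition of at least 30% with at least half of replicates also reaching 30%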;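 further: 0% = DMSO neutral control and 100% = excess unlabeled competitor peptide PRC23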
# CDK5 p35 inh: inhibitors of human CDK5/p35 kinase, primary screen, biochemical, single concentration; Cyclin-dependent kinase 5 (Homo sapiens) + Cyclin-dependent kinase 5 activator 1 (Homo …; Recombinant CDK5/p35, ADP-Glo luminescence, 60 min; inhibition, % at 10 µM; 330,000 tested, 0.01% active; AID 488839, 2010;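 active means highest replicate inhibition of at least 50% and at least 75% of replicates reaching 50%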;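 further: plate controls were DMSO neutral control for no effect and GW8510 at 10 µM for full effect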
# Target sequence (Q00535 whole entry, looked up): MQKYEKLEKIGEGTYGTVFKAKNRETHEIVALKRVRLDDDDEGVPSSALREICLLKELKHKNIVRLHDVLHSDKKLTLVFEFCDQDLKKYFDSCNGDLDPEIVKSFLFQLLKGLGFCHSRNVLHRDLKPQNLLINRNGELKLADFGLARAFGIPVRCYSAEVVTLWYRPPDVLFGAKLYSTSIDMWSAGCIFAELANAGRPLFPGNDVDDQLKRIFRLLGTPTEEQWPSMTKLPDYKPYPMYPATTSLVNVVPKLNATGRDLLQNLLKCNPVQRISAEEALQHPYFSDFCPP
# Target sequence (Q15078 whole entry, looked up): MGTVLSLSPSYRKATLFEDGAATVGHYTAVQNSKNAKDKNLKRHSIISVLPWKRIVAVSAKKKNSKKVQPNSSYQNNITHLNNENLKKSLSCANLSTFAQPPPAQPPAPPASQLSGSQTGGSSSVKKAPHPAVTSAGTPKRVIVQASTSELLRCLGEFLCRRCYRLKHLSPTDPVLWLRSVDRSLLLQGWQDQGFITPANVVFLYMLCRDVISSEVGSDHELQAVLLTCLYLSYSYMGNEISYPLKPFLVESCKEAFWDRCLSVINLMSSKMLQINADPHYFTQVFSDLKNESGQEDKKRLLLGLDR
# DYRK1A inh: rat Dyrk1A kinase inhibitors, primary screen, biochemical, single point, plate reader; Dual specificity tyrosine-phosphorylation-regulated kinase 1A (Rattus norvegicus), Q63470; ADP-Glo luminescence, NFATc1 peptide; inhibition, % at 12.5 µM; 310,000 tested, 0.43% active; in the data active means inhibition above about 50%;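 further: plate controls were vehicle with enzyme for no effect and no enzyme for full effect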
# Tb MetRS inh: T. brucei MetRS inhibitors, primary screen, biochemical, luminescence | purified T. brucei MetRS, ATP depletion, Kinase-Glo luminescence | inhibition, % at 11.9 µM | 360,000 tested, 0.4% active | AID 624268, 2012;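 active means inhibition above a per-plate cutoff of the control wells' mean inhibition plus 3 SD, cut at about 5.5% in these data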;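 further: 0% = DMSO wells median and 100% = median of wells with control inhibitor compound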
#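 Assay system: T. brucei methionyl-tRNA synthetase, purified | Medium: HEPES buffer with MgCl2, KCl, DTT, spermine, BSA, pyrophosphatase | Compound: 11.9 µM single point | Incubation: 15 min enzyme-compound preincubation, 2 h reaction, 10 min detection, 25 °C | Measured by: Kinase-Glo luciferase luminescence reporting remaining unconsumed ATP | Measure: % inhibition normalized to control-well medians | Replication: Singlicate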
# CAL PDZ FP-2: CAL PDZ peptide-binding inhibitors, primary screen, biochemical, fluorescence polarization, Cer-tagged CAL PDZ, HTS; purified CAL PDZ, TMR-peptide fluorescence polarization, 1 h; inhibition, % at 20 µM; Golgi-associated PDZ and coiled-coil motif-containing protein (Homo sapiens), Q9HD26; AID 504414, 2011; 330,000 tested, 0.02% active;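 active means highest replicate inhibition of at least 40%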;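 further: plate controls were DMSO neutral control wells for no effect and unlabeled competitor peptide control wells for full effect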
#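 Test system: purified CerCALP PDZ construct; Compound dosing: one concentration, 20 µM compound; Also added: TMR-labelled reporter peptide T*-PRC34 bound in PDZ groove; Read-out: inhibition from polarization loss; Controls: unlabelled peptide and DMSO controls; Signal: FP readout, S and P plane fluorescence; Incubation: 1 h at RT.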
# PvdQ acylase: P. aeruginosa PvdQ acylase inhibitors, primary screen, biochemical, fluorescence, plate reader and imaging, single point; inhibition, % at 10 µM; 340,000 tested, 0.063% active; purified PvdQ acylase; in the data active means inhibition above about 30%, passing the limit was not always enough;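 further: 0% = vehicle neutral wells and 100% = reference inhibitor wells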
# Starred values were filed as active, the others as inactive; · = no result shown; + = active, no number.
SMILES,CAL PDZ FP-1,CDK5 p35 inh,DYRK1A inh,Tb MetRS inh,CAL PDZ FP-2,PvdQ acylase
Cc1nc2nc(C)c(C)nc2nc1C,·,·,·,0,·,·
O=C(COC(=O)c1cc(=O)[nH]c2ccccc12)NC1CCCCC1,·,1,·,0,-1,-14
C/C=C/c1cccc(-c2nc(C(=O)N3CCCCC3)cc3c2[C@@H](CCO)N(C(=O)NC(C)C)C3)c1,·,·,·,-1,·,·
Cc1ccccc1NC(=O)CSc1nc(N)c(C#N)c(-c2cccs2)c1C#N,-2,-4,5,8.1*,0,-1
O=C(CC1SC(=Nc2ccccc2)N(CCc2ccccn2)C1=O)Nc1ccc(F)cc1 (stereo unspecified),6,-1,-1,0,0,-4
O=[N+]([O-])/C(C=Nc1ccccc1O)=C\Nc1ccccc1O,35*,0,-6,0,0,-8
CC1CCC2(CC1)NC(=O)N(CC(=O)NC1CCCCC1C)C2=O (stereo unspecified),33*,1,-4,0,1,-6
O=C(CN1C(=O)C2CC=CCC2C1=O)Nc1nc2ccccc2[nH]1 (stereo unspecified),47*,0,18,1,·,-18
CC(=O)N1CCC(C(=O)N2c3ccccc3N=C(c3ccc4c(c3)OCO4)C2C(=O)Nc2c(C)cccc2C)CC1 (stereo unspecified),·,·,·,-1,·,·
CCOC(=O)c1ccc(-n2c(C)nc3c(cnn3-c3ccccc3Cl)c2=O)cc1,78*,-2,-4,0,1,-11
CN(CC(=O)Nc1ccccc1Br)C(=O)c1cc(S(=O)(=O)N(C)C)ccc1N1CCCC1,-3,-1,4,0,0,-2
CC(=O)OC1COC(n2c(O)c(N=NC(N)=S)c3ccccc32)C(OC(C)=O)C1OC(C)=O (stereo unspecified),38*,2,3,-1,-1,-9
C[N+]1(CC(=O)OC2CCCCCCCCCCC2)CCCC1,97*,-2,0,0,-1,-17
CCCCNC(=O)c1[nH]c(C2CCNCC2)nc1-c1cccc(C(F)(F)F)c1,·,·,·,0,·,·
COc1ccc(NC(=O)C2CCCN2S(=O)(=O)c2ccc3c(c2)C(C)(C)C(=O)N3C)cc1 (stereo unspecified),·,·,·,0,·,·
Cc1ccc(CNc2nc(N)c([N+](=O)[O-])c(NCCO)n2)cc1,62*,0,·,0,0,-14
Cc1ccc(OCC(=O)N2CC(C)OC(C)C2)c([N+](=O)[O-])n1 (stereo unspecified),46*,0,-4,0,7,-14
Cc1ccc(CN2CCC(C)(Oc3cccc(Cl)c3)C2)cc1 (stereo unspecified),·,·,·,0,·,·
c1ccc2c(c1)[nH]c1c(N3CCC4(CC3)OCCO4)ncnc12,-1,0,18,1,-1,0
CCN1CCc2c(sc(NC(=O)C3CCCCC3)c2C(=O)OC)C1,-3,-1,7,0,-1,-7
COc1ccc(C2C(C(=O)N3CCOCC3)CCC(=O)N2c2ccc(OC)cc2)cc1 (stereo unspecified),108*,0,5,0,-1,-10
CCN(CC)CCn1c2c(c(SCC(=O)NCc3ccccc3)nc1=O)CCCC2,5,-1,2,0,-2,-15
CN(C)c1ccc(CC(=O)N2CCCCC2c2cc(C(=O)Nc3ccccc3)no2)cc1 (stereo unspecified),·,·,·,0,·,·
CCOC(=O)CSc1nnc(-c2ccc3ncccc3c2)n1C,+,1,-1,-1,0,-10
CC1(C(=O)Nc2cccc(NS(C)(=O)=O)c2)Cc2c(-c3ccc(C(N)=O)cc3)ccnc2O1 (stereo unspecified),·,·,·,0,·,·
SMILES,CAL PDZ FP-1,CDK5 p35 inh,DYRK1A inh,Tb MetRS inh,CAL PDZ FP-2,PvdQ acylase
CCSc1ccc(-c2cccc([N+](=O)[O-])c2)nn1,4,0,2,-1,0,48*
O=C(NCCCN1CCCC1=O)c1cc2c(s1)CCCCC2,80*,1,-2,0,·,-15
CCCc1ccc(C(O)c2ncc(-c3ccccc3F)[nH]2)cc1 (stereo unspecified),·,·,·,0,·,·
Cc1cccc(C)c1N1CCN(C(c2cc3ccccc3o2)c2nnnn2C(C)(C)C)CC1 (stereo unspecified),·,·,·,-1,·,·
COc1ccc(Nc2nc3ccccc3nc2NS(=O)(=O)c2cccs2)cc1,48*,-1,1,0,-2,-7
COc1ccc(NC(=O)C2(C)Cc3c(-c4ccc(N(C)C)cc4)ccnc3O2)cn1 (stereo unspecified),·,·,·,0,·,·
Cc1cccc(NC(=O)CSc2nc(=O)n(CCCN3CCOCC3)c3c2CCCC3)c1,48*,0,1,0,-1,-4
O=C(Nc1nc2ccccc2[nH]1)c1cccc(Cl)c1,-7,0,·,-1,-1,-1
c1ccc(-c2cnc(CSc3nnc4ccccn34)o2)cc1,57*,0,7,0,0,-18
CC(=O)c1ccc(-c2ccc(C(=O)NCC(c3ccc(F)cc3)N3CCOCC3)o2)cc1 (stereo unspecified),142*,-3,12,0,-5,-9
CC(C)Oc1ccc(Nc2ncnc3ccccc23)cc1,-3,1,4,-1,-2,31*
CCOC(=O)C1(CCOc2ccccc2)CCN(Cc2cnc(SC)nc2)CC1,46*,-3,-4,0,-1,-12
CCCCCCC(=O)Oc1cccc(N2C(=O)C3CCCCC3C2=O)c1 (stereo unspecified),79*,-1,0,0,0,-9
Cn1c(O)c(C2=c3ccccc3=NC2=O)[nH]c1=S,-1,3,-5,0,-2,-9
Clc1ccccc1/C=N/NC1=Nc2cccc3cccc1c23,1,-1,2,-2,1,-1
CCNC(=O)c1ccccc1NC(=O)C1CC(=O)N(C(C)C)C1 (stereo unspecified),62*,1,-5,-1,3,-17
CC(NC(=O)COc1ccccc1)C(=O)N1CCN(c2ccc(F)cc2)CC1 (stereo unspecified),73*,0,-4,0,0,-11
Oc1ccc2ccccc2c1CNc1cnc2ccccc2c1,-3,0,19,0,0,-10

# Screening results: PubChem, several laboratories
